# In ChEMBL document CHEMBL3621107, “Ring fusion strategy for synthesis and lead optimization of sulfur-substituted anthra[1,2-c][1,2,5]thiadiazole-6,11-dione derivatives as promising scaffold of antitumor agents” (Eur J Med Chem, 2015):
# Columns and labels:
# Format in all cases: functional
# [1] = Cytotoxicity against human CNS cancer cells assessed as growth inhibition after 48 hrs by SRB assay; details: Cancer cell lines
# Outline: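 NCI-60 five-dose data (0.01–100 μM) were grouped by tumour subpanel. A subpanel mean (MID) of GI50 was computed for the CNS cancer lines. A selectivity ratio was obtained as full-panel MID divided by subpanel MID: 3–6 counts as moderate, >6 as high.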
# COLO 205 = assay: Cytotoxicity against human COLO205 cells after 48 hrs by SRB assay; details: COLO 205, 48 h
# Outline: (§1)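 NCI-60 human tumour cell panel screen, second stage, run by the NCI Developmental Therapeutics Program. Compounds were tested at five concentrations (0.01, 0.1, 1, 10 and 100 μM). Percentage growth was plotted against log10 concentration for each cell line. GI50, TGI and LC50 were taken from these dose-response curves.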
# CAKI-1 = assay: Cytotoxicity against human Caki1 cells after 48 hrs by SRB assay; details: CAKI-1, 48 h; outline: as §1
# [2] = Cytotoxicity against human colon cancer cells assessed as growth inhibition after 48 hrs by SRB assay; details: Cancer cell lines
# Outline: (§2)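 Values come from the NCI-60 five-dose panel (0.01–100 µM). The subpanel MID is the mean GI50 over the lines of that tumour subpanel. The selectivity ratio is the full-panel MID divided by the subpanel MID; 3–6 is rated moderate and >6 high.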
# BT-549 = assay: Cytotoxicity against human BT549 cells after 48 hrs by SRB assay; details: BT-549, 48 h; outline: as §1
# A498 = assay: Cytotoxicity against human A498 cells after 48 hrs by SRB assay; details: A498, 48 h; outline: as §1
# MDA-MB-435 = assay: Cytotoxicity against human MDA-MB-435 cells after 48 hrs by SRB assay; details: MDA-MB-435, 48 h
# Outline: (§3)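 Second-stage NCI-60 panel run by the NCI Developmental Therapeutics Program, covering nine tumour subpanels. Five concentrations were tested: 0.01, 0.1, 1, 10 and 100 μM. Percentage growth at each level was plotted against log10 drug concentration. GI50, TGI and LC50 were read from these dose-response curves. Subpanel MID values were divided into the full-panel MID to give selectivity ratios.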
# SNB-19 = assay: Cytotoxicity against human SNB19 cells after 48 hrs by SRB assay; details: SNB-19, 48 h; outline: as §3
# PC-3 = assay: Cytotoxicity against human PC3 cells after 48 hrs by SRB assay; details: PC-3, 48 h; outline: as §3
# CCRF-CEM = assay: Cytotoxicity against human CCRF-CEM cells after 48 hrs by SRB assay; outline: as §1
# ACHN = assay: Cytotoxicity against human ACHN cells after 48 hrs by SRB assay; outline: as §1
# HCT-116 = assay: Cytotoxicity against human HCT116 cells after 48 hrs by SRB assay; details: HCT-116, 48 h; for CC50: read-out: LC50 (the source's name); outline: as §1
# MDA-MB-468 = assay: Cytotoxicity against human MDA-MB-468 cells after 48 hrs by SRB assay; details: MDA-MB-468, 48 h; outline: as §3
# NCI-H460 = assay: Cytotoxicity against human NCI-H460 cells after 48 hrs by SRB assay; details: NCI-H460, 48 h; outline: as §3
# SK-OV-3 = assay: Cytotoxicity against human SKOV3 cells after 48 hrs by SRB assay; details: SK-OV-3, 48 h; outline: as §3
# M14 = assay: Cytotoxicity against human M14 cells after 48 hrs by SRB assay; details: M14, 48 h; outline: as §1
# IGROV-1 = assay: Cytotoxicity against human IGROV1 cells after 48 hrs by SRB assay; details: IGROV-1, 48 h; outline: as §1
# K562 = assay: Cytotoxicity against human K562 cells after 48 hrs by SRB assay; details: K562, 48 h; outline: as §1
# HOP-92 = assay: Cytotoxicity against human HOP92 cells after 48 hrs by SRB assay; details: HOP-92, 48 h; outline: as §1
# NCI-H23 = assay: Cytotoxicity against human NCI-H23 cells after 48 hrs by SRB assay; details: NCI-H23, 48 h; outline: as §3
# SK-MEL-2 = assay: Cytotoxicity against human SK-MEL-2 cells after 48 hrs by SRB assay; details: SK-MEL-2, 48 h; outline: as §3
# RPMI-8226 = assay: Cytotoxicity against human RPMI8226 cells after 48 hrs by SRB assay; details: RPMI-8226, 48 h; outline: as §3
# HCT-15 = assay: Cytotoxicity against human HCT15 cells after 48 hrs by SRB assay; details: HCT-15, 48 h; outline: as §1
# OVCAR-8 = assay: Cytotoxicity against human OVCAR8 cells after 48 hrs by SRB assay; details: OVCAR-8, 48 h; for CC50: read-out: LC50 (the source's name); outline: as §3
# HL-60(TB) = assay: Cytotoxicity against human HL-60(TB) cells after 48 hrs by SRB assay; details: HL-60, 48 h
# Outline: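 NCI Developmental Therapeutics Program 60-cell-line screen, second stage: cells exposed to five concentrations (0.01, 0.1, 1, 10 and 100 μM). Growth is plotted against log10 concentration for each line, and GI50, TGI and LC50 are read from the dose-response curves.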
# [3] = Cytotoxicity against human Hs578T cells after 48 hrs by SRB assay; details: Hs-578T; outline: as §1
# [4] = Cytotoxicity against human non-small cell lung cancer cells assessed as growth inhibition after 48 hrs by SRB assay; details: Cancer cell lines; outline: as §2
# SK-MEL-5 = assay: Cytotoxicity against human SK-MEL-5 cells after 48 hrs by SRB assay; details: SK-MEL-5, 48 h; outline: as §3
# [5] = Cytotoxicity against human ovarian cancer cells assessed as growth inhibition after 48 hrs by SRB assay; details: Cancer cell lines; outline: as §2
smiles,measurement,setting,value
CC(C)Sc1cc2c(c3nsnc13)C(=O)c1ccccc1C2=O,GI50,[1],1.79 µM
same,GI50,COLO 205,13.3 µM
same,LC50,COLO 205,51 µM
same,TGI,COLO 205,20.6 µM
same,GI50,CAKI-1,0.59 µM
same,LC50 (concentration causing 50% net cell kill),CAKI-1,9.08 µM
same,TGI,CAKI-1,2.59 µM
same,GI50,[2],4.94 µM
same,GI50,BT-549,2.19 µM
same,LC50,BT-549,29.8 µM
same,TGI,BT-549,8.38 µM
same,GI50,A498,0.56 µM
same,LC50 (concentration killing 50% of cells),A498,23.6 µM
same,TGI,A498,4.28 µM
same,GI50,MDA-MB-435,0.2 µM
same,LC50,MDA-MB-435,0.74 µM
same,TGI,MDA-MB-435,0.39 µM
same,GI50,SNB-19,3.32 µM
same,LC50,SNB-19,36.3 µM
same,TGI,SNB-19,13.1 µM
same,GI50,PC-3,0.25 µM
same,LC50 (concentration killing 50% of cells),PC-3,75.4 µM
same,TGI,PC-3,1.38 µM
same,LC50,CCRF-CEM,> 100 µM
same,TGI,CCRF-CEM,0.58 µM
same,GI50,ACHN,1.25 µM
same,LC50,ACHN,8.5 µM
same,TGI,ACHN,3.26 µM
same,GI50,HCT-116,0.29 µM
same,TGI,HCT-116,1.01 µM
same,CC50,HCT-116,4.22 µM
same,GI50,MDA-MB-468,0.37 µM
same,LC50,MDA-MB-468,4.39 µM
same,TGI,MDA-MB-468,1.42 µM
same,GI50,NCI-H460,2.02 µM
same,LC50 (concentration killing 50% of cells),NCI-H460,40.5 µM
same,TGI,NCI-H460,8.33 µM
same,GI50,SK-OV-3,2.9 µM
same,LC50,SK-OV-3,36.9 µM
same,TGI,SK-OV-3,12.6 µM
same,GI50,M14,1.54 µM
same,LC50,M14,6.53 µM
same,TGI,M14,3.18 µM
same,GI50,IGROV-1,0.96 µM
same,LC50,IGROV-1,9.18 µM
same,TGI,IGROV-1,3.01 µM
same,GI50,K562,0.26 µM
same,LC50,K562,14.3 µM
same,TGI,K562,1.35 µM
same,GI50,HOP-92,0.32 µM
same,LC50 (concentration giving 50% net cell kill),HOP-92,14.5 µM
same,TGI,HOP-92,2.18 µM
same,GI50,NCI-H23,0.56 µM
same,LC50,NCI-H23,8.48 µM
same,TGI,NCI-H23,2.58 µM
same,GI50,SK-MEL-2,0.99 µM
same,LC50,SK-MEL-2,5.87 µM
same,TGI,SK-MEL-2,2.42 µM
same,GI50,RPMI-8226,0.29 µM
same,LC50,RPMI-8226,> 100 µM
same,TGI,RPMI-8226,1.78 µM
same,GI50,HCT-15,1.69 µM
same,LC50,HCT-15,40.4 µM
same,TGI,HCT-15,6.91 µM
same,GI50,OVCAR-8,0.49 µM
same,TGI,OVCAR-8,2.37 µM
same,CC50,OVCAR-8,9.85 µM
same,GI50,HL-60(TB),0.23 µM
same,LC50,HL-60(TB),40.8 µM
same,TGI,HL-60(TB),0.617 µM
same,GI50,[3],1.62 µM
same,LC50,[3],> 100 µM
same,TGI,[3],6.27 µM
same,GI50,[4],1.81 µM
same,GI50,SK-MEL-5,1.29 µM
same,LC50,SK-MEL-5,5.23 µM
same,TGI,SK-MEL-5,2.6 µM
same,GI50,[5],1.08 µM
O=C1c2ccccc2C(=O)c2c1cc(Sc1ccccc1Br)c1nsnc21,GI50,[1],21.8 µM
same,GI50,COLO 205,> 50 µM
same,LC50,COLO 205,> 50 µM
same,TGI,COLO 205,> 50 µM
same,GI50,CAKI-1,17.2 µM
same,LC50 (concentration causing 50% net cell kill),CAKI-1,> 50 µM
same,TGI,CAKI-1,> 50 µM
same,GI50,[2],21.4 µM
same,GI50,BT-549,20.5 µM
same,LC50,BT-549,> 50 µM
same,TGI,BT-549,> 50 µM
same,GI50,A498,10.7 µM
same,LC50 (concentration killing 50% of cells),A498,> 50 µM
same,TGI,A498,> 50 µM
same,GI50,MDA-MB-435,9.23 µM
same,LC50,MDA-MB-435,32.7 µM
same,TGI,MDA-MB-435,17.4 µM
same,GI50,SNB-19,32.2 µM
same,LC50,SNB-19,> 50 µM
same,TGI,SNB-19,> 50 µM
same,GI50,PC-3,14.8 µM
same,LC50 (concentration killing 50% of cells),PC-3,> 50 µM
same,TGI,PC-3,> 50 µM
same,GI50,CCRF-CEM,4.88 µM
same,LC50,CCRF-CEM,> 50 µM
same,TGI,CCRF-CEM,> 50 µM
same,GI50,ACHN,12.8 µM
same,LC50,ACHN,> 50 µM
same,TGI,ACHN,32.5 µM
same,GI50,HCT-116,7.87 µM
same,TGI,HCT-116,19.9 µM
same,CC50,HCT-116,> 50 µM
same,GI50,MDA-MB-468,0.95 µM
same,LC50,MDA-MB-468,4.2 µM
same,TGI,MDA-MB-468,2 µM
same,GI50,NCI-H460,36.1 µM
same,LC50 (concentration killing 50% of cells),NCI-H460,> 50 µM
same,TGI,NCI-H460,> 50 µM
same,GI50,SK-OV-3,21 µM
same,LC50,SK-OV-3,> 50 µM
same,TGI,SK-OV-3,> 50 µM
same,GI50,M14,17.4 µM
same,LC50,M14,> 50 µM
same,TGI,M14,> 50 µM
same,GI50,IGROV-1,19.1 µM
same,LC50,IGROV-1,> 50 µM
same,GI50,K562,18.5 µM
same,LC50,K562,> 50 µM
same,TGI,K562,> 50 µM
same,GI50,HOP-92,18.4 µM
same,LC50 (concentration giving 50% net cell kill),HOP-92,> 50 µM
same,TGI,HOP-92,> 50 µM
same,GI50,NCI-H23,13.5 µM
same,LC50,NCI-H23,> 50 µM
same,TGI,NCI-H23,> 50 µM
same,GI50,SK-MEL-2,13.8 µM
same,LC50,SK-MEL-2,> 50 µM
same,TGI,SK-MEL-2,34.1 µM
same,GI50,RPMI-8226,11.3 µM
same,LC50,RPMI-8226,> 50 µM
same,TGI,RPMI-8226,> 50 µM
same,GI50,HCT-15,12.3 µM
same,LC50,HCT-15,> 50 µM
same,TGI,HCT-15,> 50 µM
same,GI50,OVCAR-8,11.1 µM
same,TGI,OVCAR-8,> 50 µM
same,CC50,OVCAR-8,> 50 µM
same,GI50,HL-60(TB),17.8 µM
same,LC50,HL-60(TB),> 50 µM
same,TGI,HL-60(TB),> 50 µM
same,GI50,[3],17.8 µM
same,LC50,[3],> 50 µM
same,TGI,[3],> 50 µM
same,GI50,[4],19.3 µM
same,GI50,SK-MEL-5,5.08 µM
same,LC50,SK-MEL-5,24.3 µM
same,TGI,SK-MEL-5,11.1 µM
same,GI50,[5],11.2 µM
